Consider 2 compounds from ChEMBL document CHEMBL4376844, “A Novel Decalin-Based Bicyclic Scaffold for FKBP51-Selective Ligands” (J Med Chem, 2020).

The source made the active and inactive calls. The rule behind the calls is not given here.

In series [1] the test system is KB. Kind of series: Induction of apoptosis in human KB/HeLa cells overexpressing FKBP51 assessed as late apoptotic cells at 1 uM incubated for 40 hrs by AnnexinV-FITC and propidium iodide staining based flow cytometry analysis (reference value: 3.4%). It counts as functional.
The subject of series [2] is KB. The series can be described thus: Induction of apoptosis in human KB/HeLa cells overexpressing FKBP51 assessed as necrotic cells at 1 uM incubated for 40 hrs by AnnexinV-FITC and propidium iodide staining based flow cytometry analysis (reference value: 5.4%). It counts as functional.
Series [3] has as its system KB. The series can be described thus: Induction of apoptosis in human KB/HeLa cells overexpressing FKBP51 assessed as early apoptotic cells at 1 uM incubated for 40 hrs by AnnexinV-FITC and propidium iodide staining based flow cytometry analysis (reference value: 3.5%). It counts as functional.
Series [4] concerns KB. The series can be described thus: Induction of apoptosis in human KB/HeLa cells overexpressing FKBP51 assessed as viable cells at 1 uM incubated for 40 hrs by AnnexinV-FITC and propidium iodide staining based flow cytometry analysis (reference value: 87.7%). It counts as functional. As to conditions: read-out: Activity.
For series [5], the system named is KB. The series can be described thus: Induction of apoptosis in human KB/HeLa cells overexpressing FKBP51 assessed as necrotic cells at 50 uM incubated for 40 hrs by AnnexinV-FITC and propidium iodide staining based flow cytometry analysis (reference value: 5.4%). It counts as functional.
In series [6] the test system is KB. Kind of series: Cytotoxicity against human KB/HeLa cells overexpressing FKBP51 assessed as induction of cell death by measuring hypodiploid cells at 20 uM incubated for 72 hrs by propidium iodide based flow cytometry analysis (reference value: 4.7%). Type of series: functional.
For series [7], the system named is KB. The series can be described thus: Cytotoxicity against human KB/HeLa cells overexpressing FKBP51 assessed as induction of cell death incubated for 72 hrs by propidium iodide based flow cytometry analysis. It counts as functional. In outline: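 KB cells exposed to a range of compound doses for 72 h. 1×10^5 cells washed in PBS, then permeabilized in 0.1% sodium citrate, 0.1% Triton X-100 and 50 µg/mL propidium iodide for 30 min at 4°C in the dark. Nuclear DNA content read by flow cytometry on a log scale with debris gated out by forward scatter; % hypodiploid nuclei taken as dead cells. Four experiments, each in triplicate.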

Series [8] concerns KB. Kind of series: Induction of apoptosis in human KB/HeLa cells overexpressing FKBP51 assessed as necrotic cells at 12 uM incubated for 40 hrs by AnnexinV-FITC and propidium iodide staining based flow cytometry analysis (reference value: 5.4%). It counts as functional.
In series [9] the target is T1, Peptidyl-prolyl cis-trans isomerase FKBP4 (Homo sapiens, UniProt Q02790).
T1 sequence (Q02790 whole entry): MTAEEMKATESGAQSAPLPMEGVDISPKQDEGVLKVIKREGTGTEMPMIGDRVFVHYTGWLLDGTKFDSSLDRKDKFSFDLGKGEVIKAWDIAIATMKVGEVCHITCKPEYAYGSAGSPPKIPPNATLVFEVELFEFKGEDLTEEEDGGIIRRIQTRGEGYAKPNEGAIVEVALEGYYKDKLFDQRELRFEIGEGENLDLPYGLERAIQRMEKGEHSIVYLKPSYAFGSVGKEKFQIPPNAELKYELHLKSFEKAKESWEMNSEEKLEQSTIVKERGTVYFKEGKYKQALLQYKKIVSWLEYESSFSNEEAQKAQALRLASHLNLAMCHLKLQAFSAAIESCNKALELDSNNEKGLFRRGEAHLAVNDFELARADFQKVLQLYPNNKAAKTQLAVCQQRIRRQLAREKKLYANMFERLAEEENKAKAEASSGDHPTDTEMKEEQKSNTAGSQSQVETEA
The series can be described thus: Inhibition of human full length N-terminal His-tagged/C-terminal FLAG tagged FKBP52 expressed in Escherichia coli BL21 (DE3) cells incubated for 30 mins by competitive fluorescence polarization assay. As to conditions: 0.5 h.

The subject of series [10] is KB. The series can be described thus: Induction of apoptosis in human KB/HeLa cells overexpressing FKBP51 assessed as early apoptotic cells at 25 uM incubated for 40 hrs by AnnexinV-FITC and propidium iodide staining based flow cytometry analysis (reference value: 3.5%). It counts as functional.
Series [11] deals with KB. The series can be described thus: Induction of apoptosis in human KB/HeLa cells overexpressing FKBP51 assessed as late apoptotic cells at 25 uM incubated for 40 hrs by AnnexinV-FITC and propidium iodide staining based flow cytometry analysis (reference value: 3.4%). Type of series: functional.
Series [12] relates to KB. The series can be described thus: Induction of apoptosis in human KB/HeLa cells overexpressing FKBP51 assessed as increase in early apoptotic cells incubated for 40 hrs by annexin V and propidium iodide based flow cytometry analysis. Type of series: functional, cell-based.
For series [13], the system named is KB. The series can be described thus: Cytotoxicity against human KB/HeLa cells overexpressing FKBP51 assessed as induction of cell death by measuring hypodiploid cells at 60 uM incubated for 72 hrs by propidium iodide based flow cytometry analysis (reference value: 4.7%). It counts as functional.
Series [14] relates to KB. The series can be described thus: Induction of apoptosis in human KB/HeLa cells overexpressing FKBP51 assessed as viable cells at 50 uM incubated for 40 hrs by AnnexinV-FITC and propidium iodide staining based flow cytometry analysis (reference value: 87.7%). It counts as functional. As to conditions: read-out: Activity.
Series [15] deals with KB. The series can be described thus: Induction of apoptosis in human KB/HeLa cells overexpressing FKBP51 assessed as late apoptotic cells at 50 uM incubated for 40 hrs by AnnexinV-FITC and propidium iodide staining based flow cytometry analysis (reference value: 3.4%). Type of series: functional.
The target in series [16] is T2, Peptidyl-prolyl cis-trans isomerase FKBP5 (Homo sapiens, UniProt Q13451).
T2 sequence (Q13451 whole entry): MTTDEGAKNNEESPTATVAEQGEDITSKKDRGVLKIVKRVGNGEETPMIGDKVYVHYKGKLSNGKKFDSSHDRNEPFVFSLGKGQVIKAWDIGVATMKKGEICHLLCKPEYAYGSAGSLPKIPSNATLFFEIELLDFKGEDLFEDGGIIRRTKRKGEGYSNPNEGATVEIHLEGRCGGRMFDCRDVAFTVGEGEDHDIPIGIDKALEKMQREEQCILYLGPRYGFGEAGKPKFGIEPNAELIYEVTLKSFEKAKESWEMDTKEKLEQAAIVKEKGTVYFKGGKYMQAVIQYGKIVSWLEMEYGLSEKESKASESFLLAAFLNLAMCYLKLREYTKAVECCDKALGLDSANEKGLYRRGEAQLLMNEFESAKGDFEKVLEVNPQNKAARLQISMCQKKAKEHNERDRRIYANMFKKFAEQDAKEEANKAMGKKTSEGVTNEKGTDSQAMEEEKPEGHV
Kind of series: Inhibition of human full length N-terminal His-tagged/C-terminal FLAG tagged FKBP51 expressed in Escherichia coli BL21 (DE3) cells incubated for 30 mins by competitive fluorescence polarization assay.

Series [17] deals with KB. The series can be described thus: Induction of apoptosis in human KB/HeLa cells overexpressing FKBP51 assessed as early apoptotic cells at 50 uM incubated for 40 hrs by AnnexinV-FITC and propidium iodide staining based flow cytometry analysis (reference value: 3.5%). It counts as functional.
Series [18] has as its system KB. Kind of series: Induction of apoptosis in human KB/HeLa cells overexpressing FKBP51 assessed as necrotic cells at 25 uM incubated for 40 hrs by AnnexinV-FITC and propidium iodide staining based flow cytometry analysis (reference value: 5.4%). It counts as functional.
Series [19] deals with KB. The series can be described thus: Cytotoxicity against human KB/HeLa cells overexpressing FKBP51 assessed as induction of cell death by measuring hypodiploid cells at 6 uM incubated for 72 hrs by propidium iodide based flow cytometry analysis (reference value: 4.7%). It counts as functional.
A further series has as its system HeLa. The series can be described thus: Induction of apoptosis in human HeLa cells expressing low leves of FKBP51 at 50 uM incubated for 40 hrs by AnnexinV-FITC and propidium iodide staining based flow cytometry analysis. It counts as functional, cell-based.
For series [20], the system named is KB. Kind of series: Cytotoxicity against human KB/HeLa cells overexpressing FKBP51 assessed as induction of cell death by measuring hypodiploid cells at 1 uM incubated for 72 hrs by propidium iodide based flow cytometry analysis (reference value: 4.7%). Type of series: functional.
Series [21] deals with KB. Kind of series: Induction of apoptosis in human KB/HeLa cells overexpressing FKBP51 assessed as late apoptotic cells at 12 uM incubated for 40 hrs by AnnexinV-FITC and propidium iodide staining based flow cytometry analysis (reference value: 3.4%). Type of series: functional.
Series [22] relates to KB. Kind of series: Induction of apoptosis in human KB/HeLa cells overexpressing FKBP51 assessed as viable cells at 12 uM incubated for 40 hrs by AnnexinV-FITC and propidium iodide staining based flow cytometry analysis (reference value: 87.7%). It counts as functional. As to conditions: read-out: Activity.
In series [23] the test system is KB. The series can be described thus: Induction of apoptosis in human KB/HeLa cells overexpressing FKBP51 assessed as viable cells at 25 uM incubated for 40 hrs by AnnexinV-FITC and propidium iodide staining based flow cytometry analysis (reference value: 87.7%). It counts as functional. As to conditions: read-out: Activity.
Series [24] deals with KB. Kind of series: Induction of apoptosis in human KB/HeLa cells overexpressing FKBP51 assessed as early apoptotic cells at 12 uM incubated for 40 hrs by AnnexinV-FITC and propidium iodide staining based flow cytometry analysis (reference value: 3.5%). Type of series: functional.

`COc1ccc(CC[C@@H](OC(=O)[C@@H]2CCCCN2C(=O)[C@H](c2cc(OC)c(OC)c(OC)c2)C2CCCCC2)c2cccc(OCC(=O)O)c2)cc1OC`: the Activity with KB [1] came out at 12.6%; with KB [2], 2.1%; with KB [3] it was 20.2%. In addition, in the series on KB [4], the viability at 1 µM was determined as 65.1%.
As to `COc1ccc(CCC(OC(=O)C2CCCCN2C(=O)[C@@H]2C[C@@H](O)[C@@H](O)[C@@H]3CCCC[C@H]32)c2cccc(OCCN3CCOCC3)c2)cc1OC` (single isomer, unassigned), the Activity is 8.1% in the series on KB [5]; 15.3% in the series with KB [6]; “Dose-dependent effect” in the series with KB [7]; 9.6% in the series on KB [8]; 11.1% in the series with KB [10]; 9.6% in the series on KB [11]. Further, the Activity entry in the series on KB [12] is “Dose-dependent effect”; with KB [13] it was 26.1%; in the series with KB [15] it was 11.4%; with KB [17], 21.7%; with KB [18], 6.8%; in the series on KB [19], 11.6%. Moreover, the values for the Activity in the series on KB [20], with KB [21] and in the series on KB [24] were 5.6%, 6.6% and 10.1%, respectively. The “inhibition (INH)” value in series [9] is “Not Active”. Also, in the series with KB [14], the viability at 50 µM was 58.9%. For the same compound, the affinity in series [16] corresponds to a Ki of 280 nM. The result in the series on HeLa was Active. Further, the viability at 12 µM in the series with KB [22] stood at 73.7%. In the series with KB [23], the viability at 25 µM worked out at 72.5%.
